High-throughput results (PubChem BioAssay)
Shown is part of a subset that was picked to be rich in hits.
T cruzi HTS: inhibitors of intracellular Trypanosoma cruzi; intracellular Trypanosoma cruzi in host cells, plate reader; activity score (inhibition), % at 5.01 µM; actives 4.9% (n = 22,000); in the data active = activity score above about 55%;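 note: parasites and compound incubated about four days before reading; 0% = median of neutral control wells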
YB-1 expression: YB-1 expression inhibition; AID 434959; actives 0.37% (n = 30,000); U2OS, qRT-PCR YB-1 vs CDIP delta delta Cp, 16 h; stronger effect = higher value; zero = DMSO, each unit about twofold; delta delta Cp (YB-1 minus CDIP) (concentration not given with the values);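 active = delta delta Cp rounded down to an integer at or above 3, about 3 SD of DMSO wells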;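 note: higher means less YB-1 transcript or more CDIP transcript relative to DMSO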
INS-1E rescue: rescue of cytokine-induced death in INS-1E beta cells; actives 0.1% (n = 20,000); INS-1E cytokine-induced death, ATP luminescence, 48 h; normalised: neutral wells 0, positive control 100; protection from cytokine-induced ATP loss, % at 10 µM;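 active = mean replicate protection from cytokine-induced ATP loss at least 50% and at least 75% of replicates each reaching 50%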
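Material: INS-1E rat cells; Quantity: 8000 cells/well; Buffer or medium: phenol-red-free RPMI with 5% fetal bovine serum; Probe or stimulus: cytokine cocktail of IFN-γ, TNF-α and IL-1β; Compound dosing: single test concentration per compound, delivered by pin transfer; Incubation: 48 h co-treatment, 10 min post-lysis read; Signal: CellTiter-Glo luminescence.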
Numbers without * were called inactive; . = not tested or not shown.

SMILES	T cruzi HTS	YB-1 expression	INS-1E rescue
O=C(O)c1ccc(/C=N/NC(=O)c2ccccc2O)cc1	-22	0.28	-26
COc1ccc(C2OCC3C(c4cc(OC)c5c(c4)OCO5)OCC23)cc1OC (stereo not drawn)	.	5*	.
COc1ccc(CN(C)C[C@@H]2Oc3ccc(NS(=O)(=O)c4cccs4)cc3CC(=O)N([C@H](C)CO)C[C@H]2C)cc1	16	-0.15	4
COc1ccc2c(c1)c(C(=O)O)c(C)n2CCc1ccc(OC)c(OC)c1	.	-0.32	.
CC1(O)CC(=O)c2c(ccc3c2C(=O)c2cccc(O)c2C3=O)C1 (stereo not drawn)	.	-0.3	.
C[C@H](CO)N1C[C@H](C)[C@H](CN(C)Cc2ccc(F)cc2)Oc2ncc(-c3cccc(C(F)(F)F)c3)cc2C1=O	62*	-0.37	.
N#CC(=S)Nc1ccc(F)cc1	.	0.33	.
C[C@@H]1CN([C@H](C)CO)C(=O)CCCn2nncc2CO[C@H]1CN(C)S(=O)(=O)c1ccc(-c2ccccc2)cc1	-4	0.12	2
COc1ccc(S(=O)(=O)Nc2ccc3c(c2)CC(=O)N([C@H](C)CO)C[C@@H](C)[C@@H](CN(C)S(=O)(=O)c2ccc(C)cc2)O3)cc1	61*	-0.17	8
C[C@@H]1CCCCO[C@H](CN(C)Cc2ccc(C(=O)Nc3ccccc3N)cc2)[C@@H](C)CN([C@H](C)CO)C(=O)c2cc(NS(=O)(=O)c3ccc(Cl)cc3)ccc2O1	78*	0.046	39
O=C(NO)c1ccc(C(=O)N/N=C/c2ccc(-c3ccccc3)cc2)cc1	-4	-0.18	-18
C/C(=N\O)C12CC3(C)CC(C)(CC(C)(C3)C1)C2	.	-0.05	.
COC(=O)CCCCCCC(=O)N/N=C/c1cccc(O)c1	-5	0.29	-4
COc1ccc(NC(=O)Nc2cccc3c2O[C@H](CN(C)Cc2ccc(C(=O)Nc4ccccc4N)cc2)[C@@H](C)CN([C@@H](C)CO)C3=O)cc1	56*	-0.74	24
C[C@H]1CN([C@@H](C)CO)C(=O)c2cc(NS(=O)(=O)c3ccccc3)ccc2O[C@H]1CN(C)S(=O)(=O)c1ccc(Cl)cc1	-7	0.059	0
C[C@@H]1CN([C@@H](C)CO)C(=O)c2cc(NC(=O)Nc3ccc4c(c3)OCO4)ccc2O[C@@H]1CN(C)Cc1ccc(C(F)(F)F)cc1	68*	-0.007	.
C[C@H]1CN([C@@H](C)CO)C(=O)c2cc(NC(=O)Nc3ccc4c(c3)OCO4)ccc2O[C@@H]1CN(C)Cc1ccc2c(c1)OCO2	-2	-0.097	-4
O=C1/C(=C/c2c[nH]c3ccccc23)CSc2ccccc21	.	0.26	.
C[C@@H]1CN([C@@H](C)CO)C(=O)Cc2cc(NS(=O)(=O)c3cccs3)ccc2O[C@@H]1CN(C)Cc1ccc(Oc2ccccc2)cc1	63*	0.32	-20
Cc1ccc(S(=O)(=O)Nc2cccc3c2O[C@@H](CN(C)Cc2ccc(-c4ccccc4)cc2)[C@@H](C)CN([C@@H](C)CO)C3=O)cc1	74*	-0.14	-67
Cc1ccc(S(=O)(=O)Nc2ccc3c(c2)CC(=O)N([C@H](C)CO)C[C@@H](C)[C@H](CN(C)Cc2ccc(C(=O)Nc4ccccc4N)cc2)O3)cc1	49	0.058	7
Cc1noc(C)c1S(=O)(=O)Nc1ccc2c(c1)CC(=O)N([C@@H](C)CO)C[C@@H](C)[C@@H](CN(C)Cc1ccccc1)O2	12	-0.15	6
COc1ccc(S(=O)(=O)N(C)C[C@@H]2Oc3ncc(-c4cc5ccccc5o4)cc3C(=O)N([C@H](C)CO)C[C@@H]2C)cc1	47	-0.34	-15
C[C@H](CO)N1C[C@H](C)[C@H](CN(C)Cc2ccc(C(F)(F)F)cc2)Oc2ccc(NC(=O)Nc3ccc4c(c3)OCO4)cc2CC1=O	67*	-0.19	-29
N#Cc1c(-c2cccs2)cc(-c2ccc(C(=O)O)cc2)nc1SCc1cccs1	.	0.38	.
C[C@H]1CN([C@@H](C)CO)C(=O)Cc2cc(NC(=O)Nc3ccc4c(c3)OCO4)ccc2O[C@H]1CN(C)C(=O)Nc1ccc(C(F)(F)F)cc1	7	0.3	5
COc1ccc(S(=O)(=O)N(C)C[C@@H]2Oc3c(NS(=O)(=O)c4ccccc4)cccc3C(=O)N([C@@H](C)CO)C[C@H]2C)cc1	15	-0.23	10
Cc1nn(-c2ccccc2)c(C)c1Sc1n[nH]c(=O)[nH]c1=O	.	-0.4	.
